# This is a sample that favours compounds with a hit; in the whole collection about 4.6% have one here.
# CHO parental Ca: signal in parental CHO cells, OX1R antagonist counter-screen; parental CHO-K1, ATP-induced calcium, Fluo-8 fluorescence; inhibition, % at 5.6 µM; hit rate 0.63% among 330,000; AID 463079;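 active = inhibition above that plate's mean sample inhibition plus 3 SD, cut at about 26% in these data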;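 also: 0% = ATP-challenged DMSO wells and 100% = DMSO wells without ATP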
#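 Assay system: parental CHO cells; Read-out basis: percent inhibition of ATP-evoked calcium rise, normalized to controls; Benchmarks: ATP and no-ATP DMSO wells; Compound dosing: single nominal dose of 5.6 µM per compound; Signal: Fluo-8 calcium dye fluorescence; Also added: ATP as calcium-mobilizing challenge; Repeats: singlicate.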
# TAAR1 antag: human TAAR1 antagonism; hit rate 1.5% among 360,000; Q96RJ0; inhibition, % at 3 µM; CHO RD-HGA16 TAAR1, Fluo-8 calcium fluorescence, antagonist;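 active = inhibition above a per-plate cutoff, the mean inhibition of test compounds on that plate plus 3 SD, cut at about 49% in these data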;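 also: 0% = DMSO plus EC80 beta-PEA response and 100% = DMSO alone without agonist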
#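 Test system – hTAAR1-expressing CHO RD-HGA16 cells, Gα16-coupled · Also added – β-PEA at EC80 concentration, post-compound challenge · Compound – 3 µM, single point · Incubation – dye loading 75 min at 37 °C, then 30 min room temperature · Measured by – Fluo-8 intracellular calcium dye fluorescence, real-time kinetic reads · Benchmarks – vehicle and agonist controls · Replicates – singlicate, one well per test compound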
# OX1R antag-1: antagonists of human orexin 1 receptor | O43613 | CHO/OX1R cells, Fluo-8 calcium fluorescence, orexin A | inhibition, % at 5 µM | hit rate 0.43% among 330,000 | AID 434989;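 active = inhibition above its plate's threshold, mean inhibition of all tested compounds on the plate plus 3 SD, cut at about 37% in these data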;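 also: 0% = orexin A challenge wells and 100% = SB-334867-A antagonist wells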
# GPR7 antag: blocks human GPR7 receptor signaling. P48145. GPR7-expressing cells, fluorescence antagonist assay. inhibition, % at 4.4 µM. hit rate 1.1% among 290,000; in the data active = inhibition above about 16%, passing the limit was not always enough;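 also: cells stimulated with the agonist NPW; 0% = agonist with vehicle and 100% = vehicle without agonist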
# Target sequence (P48145 whole entry, looked up): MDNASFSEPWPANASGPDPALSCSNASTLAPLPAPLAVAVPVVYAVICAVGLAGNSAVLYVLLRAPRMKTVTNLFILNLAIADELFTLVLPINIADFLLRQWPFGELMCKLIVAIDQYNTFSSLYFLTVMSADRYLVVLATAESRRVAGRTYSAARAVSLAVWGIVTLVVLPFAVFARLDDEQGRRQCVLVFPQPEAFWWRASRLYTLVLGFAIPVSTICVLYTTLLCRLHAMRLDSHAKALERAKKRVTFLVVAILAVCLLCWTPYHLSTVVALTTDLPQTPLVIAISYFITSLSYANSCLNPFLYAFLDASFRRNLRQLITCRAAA
# TAAR1 agonist: human TAAR1 agonism; Q96RJ0; CHO RD-HGA16 TAAR1, Fluo-8 calcium fluorescence; vehicle wells 0%, saturating PEA agonist 100%; activation, % at 3 µM; hit rate 0.99% among 360,000;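 active = activation above the mean activation of all test compounds in the run plus 3 SD, cut at about 38% in these data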
#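 Signal – calcium-sensitive Fluo-8 signal, excitation 470-495, emission 515-575 nm · System – RD-HGA16 (CHO) cells co-expressing Gα16 and hTAAR1 · Incubation – 17-24 h seeding, 75 min 37 °C dye, 30 min RT · Compound dosing – 3 µM single concentration · Repeats – no replicates (n 1)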
# OX1R antag-2: OX1R (human) antagonism. O43613. OX1R-expressing cells, FRET antagonist read-out. AID 485270. inhibition, % at 6.6 µM. hit rate 1.8% among 330,000; in the data active = inhibition mostly above about 38%, no sharp cut-off; inactive = mostly below about 40%;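 also: 0% = agonist challenge alone and 100% = reference antagonist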
# OX1R Ca confirm: confirmation of human orexin 1 receptor antagonists; shares compounds with OX1R antag-1; CHO/OX1R cells, orexin A calcium Fluo-8 fluorescence; inhibition, % at 5 µM; hit rate 38% among 1,100; AID 492963; in the data active = inhibition above about 29%;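 also: 0% = agonist challenge alone and 100% = reference antagonist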
# CHO Ca triplic: signal in parental CHO cells, OX1R antagonist counter-screen; shares compounds with OX1R antag-1; inhibition, % at 5.6 µM; AID 492965; hit rate 9.3% among 1,100; parental CHO-K1, ATP-induced calcium, Fluo-8 fluorescence;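 active = inhibition above a per-plate limit, the mean inhibition of that plate's test compounds plus 3 SD, cut at about 25% in these data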;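 also: 0% = ATP challenge with DMSO and 100% = DMSO without ATP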
# OX1R HTRF conf: confirmation of human orexin 1 receptor antagonists, HTRF format; shares compounds with OX1R antag-2; OX1R-expressing cells, HTRF antagonist assay; inhibition, % at 6.6 µM; hit rate 49% among 1,800; AID 492964; in the data active = inhibition above about 55%;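 also: CHO cells expressing OX1R stimulated with orexin A at about EC80; 0% = agonist challenge alone and 100% = reference antagonist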
# CHO-K1 HTRF cnt: signal in parental CHO-K1 cells, OX1R antagonist counter-screen | hit rate 48% among 1,800 | HTRF counterscreen | inhibition, % at 6.6 µM | shares compounds with OX1R antag-2 | AID 493232; in the data active = inhibition above about 17%;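 also: 0% = agonist challenge with vehicle and 100% = vehicle alone without agonist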
# An asterisk follows results filed as active; x = no result given.
SMILES,CHO parental Ca,TAAR1 antag,OX1R antag-1,GPR7 antag,TAAR1 agonist,OX1R antag-2,OX1R Ca confirm,CHO Ca triplic,OX1R HTRF conf,CHO-K1 HTRF cnt
Cc1cccc(S(=O)(=O)N2CCC[C@H]2C(=O)N2CCC[C@@H]2C(=O)NCc2ccccc2)c1,x,-8,x,x,2,x,x,x,x,x
O=C1NC[C@@H](CCCCN2C[C@H](Cc3ccccc3)N(CCc3ccccc3)C(=O)C2=O)N(CCc2ccccc2)C1=O,x,-7,x,x,2,x,x,x,x,x
COc1ccc2c(CN3CCN(c4ccccc4F)CC3)cc(=O)oc2c1,x,5,x,x,0,x,x,x,x,x
N#C/C(=N\Nc1cccc([N+](=O)[O-])c1)C(=O)c1ccc(Br)cc1,26,33,42*,-9,3,94*,21,50*,39,19*
CCOc1ccccc1C(=O)NCCNC(=O)c1ccccc1OCC,-5,9,65*,x,3,80*,77*,-14,52,10
Cc1nn(-c2ccccc2)c(C)c1/C=N/NC(=O)c1cc(-c2ccccc2)n[nH]1,-23,39,87*,9,15,98*,64*,-5,81*,-19
Cc1cnn2c(C3CC3)ccnc12,3,-27,22,3,3,10,2,-6,x,x
CCN(CC)c1ncnc2c1ncn2[C@H]1CN(Cc2ccc3c(c2)OCO3)C[C@@H](CO)O1,x,-9,x,x,0,x,x,x,x,x
COC(=O)N1C[C@H](OCc2cn(-c3cc(Cl)cc(Cl)c3)nn2)[C@H](OCc2cn(-c3cc(Cl)cc(Cl)c3)nn2)C[C@@H]1c1ccccc1Br,x,0,x,x,0,x,x,x,x,x
COc1cccc(C(=O)NCC2CCCN2S(=O)(=O)c2ccccc2)c1 (configuration not stated),-30,0,40,x,5,49*,13,-18,63*,-6
CCOc1ccccc1C(=O)Nc1cc(OC)ccc1OC,-2,16,61*,-10,2,68*,3,-17,89*,-3
O=C(O)C(Oc1ccc2c(-c3ccccc3)cc(=O)oc2c1)c1ccccc1 (configuration not stated),-12,5,-15,-3,0,9,x,x,x,x
CCCCNC(=O)c1nc(-c2ccncc2)oc1-c1ccccc1,x,10,x,x,3,x,x,x,x,x
O=c1cc(-c2ccsc2)oc2ccc(-c3ccc4cc[nH]c4c3)cc12,4,44,72*,x,14,63*,37*,-10,75*,-7
C[C@H]1COc2cc(N3CCC[C@@H]3CO)ccc2S(=O)(=O)N1,x,0,x,x,3,x,x,x,x,x
CC1(C(=O)NS(=O)(=O)c2ccc(F)cc2F)CCN1C(=O)Cc1ccc(-c2ccccc2)cc1 (configuration not stated),x,-17,x,x,2,x,x,x,x,x
COc1ccc(CCN2CC(C#N)=C3c4cc(OC)c(OC)cc4CCN3C2)cc1OC,-19,9,-38,-10,4,10,x,x,x,x
COc1ccc(C(=O)/C=C/c2cn(CN3CCN(C)CC3)c3ccccc23)cc1,-7,x,25,-5,x,71*,9,-9,33,6
O=C(c1ccc(S(=O)(=O)Nc2ccc(F)cc2)cc1)N1CCN(c2ccccn2)CC1,16,29,34,5,34,52,49*,14,x,x
COc1ccc(NC(=O)CN(C)S(=O)(=O)c2ccc3[nH]c(=O)oc3c2)cc1,-28,4,38,-15,2,56*,15,-3,36,7
CC1CC(C)CN(C(=S)SCc2nc(N)nc(Nc3ccccc3)n2)C1 (configuration not stated),-30,-34,40*,-6,3,75*,48*,-14,77*,4
